Experimental data taken from ChEMBL document CHEMBL1811848 (Bioorg Med Chem Lett, 2011).

What was measured:
[1] = target: T1, Peroxisome proliferator-activated receptor gamma (Homo sapiens) (UniProt P37231); assay: Transactivation of human PPARgamma expressed in human HepG2 cells co-transfected with PPRE3-TK-Luc by luciferase reporter gene assay relative to Rosiglitazone; type: cell-based
T1 sequence (whole entry): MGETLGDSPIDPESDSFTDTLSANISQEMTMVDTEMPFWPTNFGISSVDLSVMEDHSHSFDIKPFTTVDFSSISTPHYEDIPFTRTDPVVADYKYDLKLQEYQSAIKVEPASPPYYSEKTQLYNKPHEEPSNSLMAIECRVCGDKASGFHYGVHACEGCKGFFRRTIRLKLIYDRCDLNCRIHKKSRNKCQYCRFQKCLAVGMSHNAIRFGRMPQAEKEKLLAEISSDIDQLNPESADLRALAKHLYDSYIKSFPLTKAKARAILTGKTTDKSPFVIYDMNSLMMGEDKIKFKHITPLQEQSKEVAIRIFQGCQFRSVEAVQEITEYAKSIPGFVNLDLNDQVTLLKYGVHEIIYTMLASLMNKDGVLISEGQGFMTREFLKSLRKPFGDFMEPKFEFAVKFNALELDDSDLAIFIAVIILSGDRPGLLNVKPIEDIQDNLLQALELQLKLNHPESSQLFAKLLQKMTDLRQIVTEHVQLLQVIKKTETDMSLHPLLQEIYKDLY
Procedure, shortened: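 Same HepG2 hPPARα or hPPARγ / PPRE3-TK-luc luciferase transactivation assay. Efficacy expressed as percent of maximal response, normalized to 100% for the reference agonist: WY-14643 for α, rosiglitazone for γ.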

Mus musculus [2] = assay: Antihyperglycemic activity in db/db mouse assessed as reduction in glucose level at 3 mg/kg/day, po administered for 6 days relative to control; type: functional; parameters: scale not given: the % may be the effect or the level left
Procedure, shortened: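 Male db/db mice aged 6–8 weeks were dosed orally once daily for 6 days. Plasma glucose was then measured and expressed as % change versus vehicle-treated controls.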

[3] = Half life in fasting Wistar rat at 30 mg/kg, po; type: ADME, organism-based; parameters: dose 30 mg/kg, route oral; settings: in vivo
Procedure, shortened: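 Fasted male Wistar rats received one oral dose of 30 mg/kg. Plasma Cmax, T1/2 and Tmax are reported as mean ± SD of n = 3.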

Mus musculus [4] = assay: Hypolipidemic activity in db/db mouse assessed as reduction in triglyceride level at 1 mg/kg, po; type: functional; parameters: scale not given: the % may be the effect or the level left
Mus musculus [5] = species on record: Mus musculus; assay: Hypolipidemic activity in db/db mouse assessed as reduction in triglyceride level; type: functional
Mus musculus [6] = assay: Antihyperglycemic activity in db/db mouse assessed as reduction in plasma glucose level at 0.003 mg/kg, po; type: functional; parameters: scale not given: the % may be the effect or the level left
Mus musculus [7] = assay: Antihyperglycemic activity in db/db mouse assessed as reduction in plasma glucose level at 0.01 mg/kg, po; type: functional; parameters: scale not given: the % may be the effect or the level left
Mus musculus [8] = assay: Antihyperglycemic activity in db/db mouse assessed as reduction in plasma glucose level at 0.03 mg/kg, po; type: functional; parameters: scale not given: the % may be the effect or the level left
Mus musculus [9] = species on record: Mus musculus; assay: Antihyperglycemic activity in db/db mouse assessed as reduction in plasma glucose level; type: functional
Rattus norvegicus [10] = assay: Toxicity in male Wistar rat assessed as heart to body weight ratio at 30 mg/kg, po measured after 28 days (reference value: 0.383 +/- 0.012); type: organism-based; parameters: dose 30 mg/kg, route oral; settings: in vivo, 672 h
Rattus norvegicus [11] = assay: Toxicity in male Wistar rat assessed as liver to body weight ratio at 3 mg/kg, po measured after 28 days (reference value: 3.257 +/- 0.067); type: organism-based; parameters: dose 3 mg/kg, route oral; settings: in vivo, 672 h
Rattus norvegicus [12] = assay: Toxicity in male Wistar rat assessed as spleen to body weight ratio at 3 mg/kg, po measured after 28 days (reference value: 0.215 +/- 0.007); type: organism-based; parameters: dose 3 mg/kg, route oral; settings: in vivo, 672 h
Rattus norvegicus [13] = assay: Toxicity in male Wistar rat assessed as brain to body weight ratio at 30 mg/kg, po measured after 28 days (reference value: 0.658 +/- 0.015); type: organism-based; parameters: dose 30 mg/kg, route oral; settings: in vivo, 672 h
Rattus norvegicus [14] = assay: Toxicity in female Wistar rat assessed as heart to body weight ratio at 3 mg/kg, po measured after 28 days (reference value: 0.403 +/- 0.010); type: organism-based; parameters: dose 3 mg/kg, route oral; settings: in vivo, 672 h
Rattus norvegicus [15] = assay: Toxicity in female Wistar rat assessed as kidney to body weight ratio at 30 mg/kg, po measured after 28 days (reference value: 0.733 +/- 0.007); type: organism-based; parameters: dose 30 mg/kg, route oral; settings: in vivo, 672 h
Rattus norvegicus [16] = assay: Toxicity in female Wistar rat assessed as spleen to body weight ratio at 30 mg/kg, po measured after 28 days (reference value: 0.237 +/- 0.012); type: organism-based; parameters: dose 30 mg/kg, route oral; settings: in vivo, 672 h
Rattus norvegicus [17] = assay: Toxicity in female Wistar rat assessed as adrenal to body weight ratio at 30 mg/kg, po measured after 28 days (reference value: 0.028 +/- 0.001); type: organism-based; parameters: dose 30 mg/kg, route oral; settings: in vivo, 672 h
Rattus norvegicus [18] = assay: Toxicity in female Wistar rat assessed as brain to body weight ratio at 30 mg/kg, po measured after 28 days (reference value: 0.970 +/- 0.023); type: organism-based; parameters: dose 30 mg/kg, route oral; settings: in vivo, 672 h
Rattus norvegicus [19] = assay: Toxicity in female Wistar rat assessed as uterus to body weight ratio at 3 mg/kg, po measured after 28 days (reference value: 0.233 +/- 0.041); type: organism-based; parameters: dose 3 mg/kg, route oral; settings: in vivo, 672 h
Rattus norvegicus [20] = assay: Toxicity in female Wistar rat assessed as uterus to body weight ratio at 30 mg/kg, po measured after 28 days (reference value: 0.233 +/- 0.041); type: organism-based; parameters: dose 30 mg/kg, route oral; settings: in vivo, 672 h
Rattus norvegicus [21] = assay: Toxicity in female Wistar rat assessed as thymus to body weight ratio at 3 mg/kg, po measured after 28 days (reference value: 0.094 +/-0.01); type: organism-based; parameters: dose 3 mg/kg, route oral; settings: in vivo, 672 h
Rattus norvegicus [22] = assay: Toxicity in male Wistar rat assessed as SGOT level at 3 mg/kg, po measured after 28 days (reference value: 135.14 +/- 6.89 U/L); type: organism-based; parameters: dose 3 mg/kg, route oral; settings: in vivo, 672 h
Rattus norvegicus [23] = assay: Toxicity in male Wistar rat assessed as SGPT level at 3 mg/kg, po measured after 28 days (reference value: 34.24 +/- 2.13 U/L); type: organism-based; parameters: dose 3 mg/kg, route oral; settings: in vivo, 672 h
Rattus norvegicus [24] = assay: Toxicity in female Wistar rat assessed as hemoglobin level at 3 mg/kg, po measured after 28 days (reference value: 11.90 +/- 0.19 g/dl); type: organism-based; parameters: dose 3 mg/kg, route oral; settings: in vivo, 672 h
Rattus norvegicus [25] = assay: Toxicity in female Wistar rat assessed as hemoglobin level at 30 mg/kg, po measured after 28 days (reference value: 11.90 +/- 0.19 g/dl); type: organism-based; parameters: dose 30 mg/kg, route oral; settings: in vivo, 672 h
Rattus norvegicus [26] = assay: Toxicity in female Wistar rat assessed as glucose level at 30 mg/kg, po measured after 28 days (reference value: 69.94 +/- 2.30 mg/dl); type: organism-based; parameters: dose 30 mg/kg, route oral; settings: in vivo, 672 h
Rattus norvegicus [27] = assay: Toxicity in female Wistar rat assessed as SGOT level at 3 mg/kg, po measured after 28 days (reference value: 155.70 +/- 6.56 U/L); type: organism-based; parameters: dose 3 mg/kg, route oral; settings: in vivo, 672 h
Rattus norvegicus [28] = assay: Toxicity in female Wistar rat assessed as SGPT level at 30 mg/kg, po measured after 28 days (reference value: 30.44 +/- 1.59 U/L); type: organism-based; parameters: dose 30 mg/kg, route oral; settings: in vivo, 672 h
Rattus norvegicus [29] = assay: Toxicity in female Wistar rat assessed as urea level at 30 mg/kg, po measured after 28 days (reference value: 33.05 +/- 2.02 mg/dl); type: organism-based; parameters: dose 30 mg/kg, route oral; settings: in vivo, 672 h
Rattus norvegicus [30] = assay: Toxicity in male Wistar rat assessed as ALP level at 30 mg/kg, po measured after 28 days (reference value: 243.88 +/- 20.34 U/L); settings: in vivo, 672 h
Rattus norvegicus [31] = assay: Toxicity in female Wistar rat assessed as ALP level at 30 mg/kg, po measured after 28 days (reference value: 172.38 +/- 7.18 U/L); settings: in vivo, 672 h

Emax [1]: 165%
half-life [3]: 7.4 h
Structure (SMILES): CCO[C@@H](Cc1ccc(OCCc2nc(-c3ccc(C)s3)oc2C)cc1)C(=O)O
Activity (Mus musculus [2]): 72%
Activity (Mus musculus [4]): 64.2%
ED50 (Mus musculus [5]): 0.0188 mg/kg
Activity (Mus musculus [6]): 47.1%
Activity (Mus musculus [7]): 52.7%
Activity (Mus musculus [8]): 52.1%
ED50 (Mus musculus [9]): 0.166 mg/kg
Ratio (Rattus norvegicus [10]): 0.479
Ratio (Rattus norvegicus [11]): 7.505
Ratio (Rattus norvegicus [12]): 0.223
Ratio (Rattus norvegicus [13]): 0.757
Ratio (Rattus norvegicus [14]): 0.46
Ratio (Rattus norvegicus [15]): 0.915
Ratio (Rattus norvegicus [16]): 0.26
Ratio (Rattus norvegicus [17]): 0.022
Ratio (Rattus norvegicus [18]): 0.939
Ratio (Rattus norvegicus [19]): 0.176
Ratio (Rattus norvegicus [20]): 0.189
Ratio (Rattus norvegicus [21]): 0.101
Activity (Rattus norvegicus [22]): 193.51 U/L
Activity (Rattus norvegicus [23]): 28.54 U/L
Activity (Rattus norvegicus [24]): 11.84 g/dL
Activity (Rattus norvegicus [25]): 11.83 g/dL
Activity (Rattus norvegicus [26]): 91.79 mg/dL
Activity (Rattus norvegicus [27]): 157.09 U/L
Activity (Rattus norvegicus [28]): 35.21 U/L
Activity (Rattus norvegicus [29]): 37.39 mg/dL
Activity (Rattus norvegicus [30]): 679.13 U/L
Activity (Rattus norvegicus [31]): 248.38 U/L
